High-throughput results (PubChem BioAssay)
Shown are actives, neighbours in structure and some others; about 2.7% of the full set was active somewhere.
PAFAH1B3 inh: PAFAH1B3 (human) inhibition. inhibition, % at 3.39 µM. AID 492972. 340,000 tested, 0.28% active. recombinant PAFAH1B3, FP-rhodamine probe, fluorescence polarization. Q15102;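 active means inhibition above the screen-wide average of all tested compounds plus 3 SD, cut at about 25% in these data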;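 further: 0% = enzyme with DMSO only and 100% = wells lacking PAFAH1B3 protein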
Target sequence (Q15102 whole entry, looked up): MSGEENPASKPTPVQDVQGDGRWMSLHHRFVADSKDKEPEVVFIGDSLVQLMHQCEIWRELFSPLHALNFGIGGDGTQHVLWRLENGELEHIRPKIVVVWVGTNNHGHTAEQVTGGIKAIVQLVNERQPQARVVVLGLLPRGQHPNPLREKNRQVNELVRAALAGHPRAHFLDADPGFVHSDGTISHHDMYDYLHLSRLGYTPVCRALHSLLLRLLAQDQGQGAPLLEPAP
PAFAH2 FP inh: PAFAH2 (human) inhibition. Q99487. recombinant PAFAH2, FP-rhodamine activity probe, fluorescence polarization. inhibition, % at 3.39 µM. 340,000 tested, 0.99% active. AID 492956;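 active means inhibition above the mean over all tested compounds plus 3 SD, cut at about 30% in these data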;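 further: inhibitors block probe labeling of enzyme so polarization drops; 0% = enzyme with DMSO and 100% = wells lacking PAFAH2 protein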
ASAP1 GAP inh: inhibitors of human ASAP1 ArfGAP activity | 360,000 tested, 0.19% active | ASAP1-stimulated ARF1 GTP hydrolysis, GDP FP detection | Q9ULH1 | AID 624377 | inhibition, % at 16.5 µM; in the data active means inhibition above about 25%;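 further: 0% = vehicle with enzyme and substrate and 100% = no enzyme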
Target sequence (Q9ULH1 325-724 limits assumed): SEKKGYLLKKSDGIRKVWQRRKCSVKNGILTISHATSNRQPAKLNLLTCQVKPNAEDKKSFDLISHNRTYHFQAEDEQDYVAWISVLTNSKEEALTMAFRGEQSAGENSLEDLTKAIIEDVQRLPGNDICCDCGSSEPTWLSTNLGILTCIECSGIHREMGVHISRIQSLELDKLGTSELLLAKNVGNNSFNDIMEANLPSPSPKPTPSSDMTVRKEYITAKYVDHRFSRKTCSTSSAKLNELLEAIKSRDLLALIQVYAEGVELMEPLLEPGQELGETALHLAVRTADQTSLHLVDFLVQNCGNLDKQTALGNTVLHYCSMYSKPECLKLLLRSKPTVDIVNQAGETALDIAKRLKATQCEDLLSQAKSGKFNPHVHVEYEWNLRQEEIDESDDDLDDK
ARFGAP1 inh: inhibitors of rat ARFGAP1 | Q62848 | Arfgap1-stimulated ARF1 GTP hydrolysis, GDP FP detection | inhibition, % at 16.5 µM | 360,000 tested, 0.26% active | AID 651572;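 active means inhibition above a per-plate limit, mean inhibition of low control wells plus 3 SD, cut at about 25% in these data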;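 further: 0% = DMSO wells with enzyme and 100% = wells lacking Arfgap1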
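Material – truncated rat Arfgap1 GAP domain · Buffer or medium – HEPES-based buffer, pH 7.5 · Reagent – human ARF1(Δ1-17)-GTP substrate · Dosing – 16.5 µM single point, 1.26% DMSO · Schedule – GTP hydrolysis reaction 2 h at 25 °C · Technique – GDP detection by fluorescence polarization · Benchmarks – No-Arfgap1 wells (100%) versus DMSO full-reaction wells (0%) · Repeats – single replicate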
pPAFAH FP inh: pPAFAH (human) enzyme inhibition | 330,000 tested, 1.5% active | recombinant pPAFAH, FP-rhodamine probe fluorescence polarization | Q13093 | inhibition, % at 3.39 µM;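 active means inhibition above the mean inhibition across the screen plus 3 SD, cut at about 25% in these data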;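 further: inhibitors block binding of the rhodamine activity-based probe so polarization drops; 0% = enzyme with DMSO and 100% = wells lacking pPAFAH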
PAFAH1B2 inh: inhibitors of human PAFAH1B2. recombinant PAFAH1B2, FP-rhodamine activity probe, fluorescence polarization. inhibition, % at 3.39 µM. 340,000 tested, 1.2% active. AID 492953;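 active means inhibition above the mean of all tested compounds plus 3 SD, cut at about 24% in these data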;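 further: 0% = enzyme with DMSO and 100% = wells lacking PAFAH1B2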
The depositor's hits bear a star.

For O=C(Nc1ccc(Cl)cc1)Nc1ccc(S(=O)(=O)Nc2ncccn2)cc1 the results were PAFAH1B3 inh 2, PAFAH2 FP inh -5, ASAP1 GAP inh 8, ARFGAP1 inh -13, pPAFAH FP inh 0 and PAFAH1B2 inh -1.
For O=C(COC(=O)c1cc(-c2cccs2)nn1-c1ccccc1)Nc1ccc(F)c([N+](=O)[O-])c1 the results were PAFAH1B3 inh -16, PAFAH2 FP inh 36*, ASAP1 GAP inh 5, ARFGAP1 inh 1, pPAFAH FP inh 25* and PAFAH1B2 inh -6.
Screening Cc1ccc(O)c(N=Cc2cc(Cc3ccccc3)cc([N+](=O)[O-])c2O)c1 returned PAFAH1B3 inh 11, PAFAH2 FP inh 22, ASAP1 GAP inh 2, ARFGAP1 inh -18 and PAFAH1B2 inh 34*.
Oc1ccc(C=Nc2ccc(N3CCOCC3)cc2)c(O)c1 was read as PAFAH1B3 inh 2, PAFAH2 FP inh 14, ASAP1 GAP inh -11, ARFGAP1 inh -8, pPAFAH FP inh 26* and PAFAH1B2 inh 9.
For C=CCN(CC=C)C[C@@H]1CSCCS(=O)(=O)N1 the results were ASAP1 GAP inh -1 and ARFGAP1 inh 16.
For Cc1ccc2c(c1)N(CC(=O)N1CCCCC1C)C(=O)CO2 (stereo not given) the results were PAFAH1B3 inh -4, PAFAH2 FP inh -2, ASAP1 GAP inh -2, ARFGAP1 inh 4, pPAFAH FP inh 0 and PAFAH1B2 inh 5.
For CCc1ccc(Nc2n[n+](-c3ccccc3)c(-c3ccc(N(CC)CC)cc3)s2)cc1 the results were PAFAH1B3 inh 5, PAFAH2 FP inh 10, ASAP1 GAP inh -2, ARFGAP1 inh 0, pPAFAH FP inh 30* and PAFAH1B2 inh 3.
Cc1ccc(/C=C/C(=O)NC2CCCCCCC2)o1 was read as PAFAH1B3 inh 6, PAFAH2 FP inh 8, ASAP1 GAP inh 5, ARFGAP1 inh 3, pPAFAH FP inh 3 and PAFAH1B2 inh 3.
For O=S(=O)(c1ccc(SCc2ccc(Cl)cc2)nc1)N1CCCC1 the results were PAFAH1B3 inh 6, PAFAH2 FP inh 2, ASAP1 GAP inh -9, ARFGAP1 inh 7, pPAFAH FP inh -1 and PAFAH1B2 inh 26*.
For O=C(NCc1ccccc1)[C@@H]1CCCN1C(=O)[C@H]1CCCN1C(=O)c1ccc(F)c(F)c1 the results were ASAP1 GAP inh -7 and ARFGAP1 inh 12.
`CCc1nc2ccc(C(=O)Nc3cc(-c4ccccc4)ccc3OC)cn2c1N(C)Cc1nccs1` gave ASAP1 GAP inh 10 and ARFGAP1 inh 3.
Cc1cc(Br)cn2c(Cc3ccccc3C(F)(F)F)c(-c3cccc(Cl)c3)nc12 was read as ASAP1 GAP inh 3 and ARFGAP1 inh 10.
For CC(=O)C1=C(C)N(Cc2ccc(F)cc2)C(=S)NC1c1ccccc1 (stereo not given) the results were ASAP1 GAP inh -4 and ARFGAP1 inh 1.
COC(=O)CSc1nnc2n(C3CCCCC3)c(=O)c3c4c(sc3n12)CCCC4 was read as PAFAH1B3 inh 8, PAFAH2 FP inh 4, ASAP1 GAP inh -4, ARFGAP1 inh 14, pPAFAH FP inh 5 and PAFAH1B2 inh 9.
Screening Cc1ccccc1OCCn1cc(C(=O)O)c2ccccc21 returned PAFAH1B3 inh 10, PAFAH2 FP inh 3, ASAP1 GAP inh -4, ARFGAP1 inh -5, pPAFAH FP inh 5 and PAFAH1B2 inh 24*.
For CCCCn1c(NC(=O)c2ccc(F)cc2)c(C#N)c2nc3ccccc3nc21 the results were pPAFAH FP inh 9.
Screening CC1(OC(=O)c2ccco2)C(=O)C=C2C=C(c3ccsc3)OC=C2C1=O (stereo not given) returned pPAFAH FP inh 50*.
For CC(C)(C)[C@@H]1COC(=O)[C@H](Cc2ccc(F)cc2)C/C=C\C[C@H](CC(=O)N(CCO)Cc2ccccc2)C(=O)N1 the results were PAFAH1B3 inh 5, PAFAH2 FP inh 3, ASAP1 GAP inh 2, ARFGAP1 inh -10, pPAFAH FP inh 3 and PAFAH1B2 inh 30*.
COC(=O)c1cccc2c(C(=O)O)cc(-c3ccccc3)nc12 was read as PAFAH1B3 inh 4, PAFAH2 FP inh 4, ASAP1 GAP inh -1, ARFGAP1 inh -11 and PAFAH1B2 inh 3.
`Cc1cc2cc(C(c3nnnn3Cc3ccccc3)N3CCc4ccccc43)c(=O)[nH]c2cc1C` (stereo not given) gave PAFAH1B3 inh 4, PAFAH2 FP inh 2, ASAP1 GAP inh -3, ARFGAP1 inh 12, pPAFAH FP inh 3 and PAFAH1B2 inh 4.
Screening O=C(CSCc1ccc(Br)cc1)N1CCOCC1 returned PAFAH1B3 inh 3, PAFAH2 FP inh 5, ASAP1 GAP inh -6, ARFGAP1 inh 17, pPAFAH FP inh 5 and PAFAH1B2 inh 26*.
`Cc1ccc(N(C)C(=O)CCS(=O)(=O)c2ccc3c(c2)oc(=O)n3C)cc1` gave PAFAH1B3 inh 9, PAFAH2 FP inh 8, ASAP1 GAP inh -2, ARFGAP1 inh -10, pPAFAH FP inh 5 and PAFAH1B2 inh 4.
O=c1c2c([nH]c3ccccc13)CCCC2 was read as PAFAH1B3 inh 6, PAFAH2 FP inh 2, ASAP1 GAP inh 1, ARFGAP1 inh 5, pPAFAH FP inh -2 and PAFAH1B2 inh 5.
Screening CCOc1ccc(OCCC(=O)OCC(=O)NC2CCCC2)cc1 returned PAFAH1B3 inh 8, PAFAH2 FP inh -4, ASAP1 GAP inh -15, ARFGAP1 inh 1, pPAFAH FP inh 30* and PAFAH1B2 inh 3.
For O=c1nc2s/c(=C\c3ccc(-c4ccccc4[N+](=O)[O-])o3)c(=O)n2nc1-c1ccccc1 the results were PAFAH1B3 inh 16, PAFAH2 FP inh 25, ASAP1 GAP inh -13, ARFGAP1 inh -5 and PAFAH1B2 inh -1.
Screening COc1cccc(/C=C2/Sc3ccc(C(=O)NCCN4CCCC4)cc3NC2=O)c1 returned PAFAH1B3 inh 3, PAFAH2 FP inh -8, ASAP1 GAP inh 24, ARFGAP1 inh 18, pPAFAH FP inh 34* and PAFAH1B2 inh -1.
For Nc1n[nH]c2c1C1(CCCCC1)Cc1ccccc1-2 the results were PAFAH1B3 inh 7, PAFAH2 FP inh 1, ASAP1 GAP inh 0, ARFGAP1 inh 4, pPAFAH FP inh -1 and PAFAH1B2 inh 32*.
For Cc1cccc(N=Cc2cc3c(cc2[N+](=O)[O-])OCO3)c1 the results were PAFAH1B3 inh 14, PAFAH2 FP inh 5, ASAP1 GAP inh 8, ARFGAP1 inh 2, pPAFAH FP inh 28* and PAFAH1B2 inh 4.
For On1nnc2ccccc21 the results were PAFAH1B3 inh 6, PAFAH2 FP inh -6, ASAP1 GAP inh 1, ARFGAP1 inh 6, pPAFAH FP inh -7 and PAFAH1B2 inh 1.
